# Measured values taken from PubChem BioAssay AID504382 (The Scripps Research Institute Molecular Screening Center, 2011).
# The campaign covered roughly 2,500 compounds. About 460 (18%) were called active. These entries were drawn from the full list. Unmarked numbers belong to inactive results.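 How the source made its calls: active means mean activation above a cutoff of low control average plus 3 SD from the earlier screen (cut at about 12% in these data); inactive means the rest.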
# Test: IANBD-channel fluorescence artefacts in buffer – biochemical, artefact control for cardiac RTF calcium sensitizer project, confirmation (AID 504382)
# Details: IANBD fluorescence interference counterscreen, EC20 Ca2+, at 7.2 µM, hits give high values, scaled: EC20 calcium 0, EC100 calcium 100
# Method in brief: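 timing = compound incubation 15 min at 25 °C before fluorescence reading | technique = fluorescence at 480 nm excitation, 540 nm emission | evaluation = interference relative to controls | replication = triplicate wells per compound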
row,Compound,fluorescence artifact activation
1,O=C(c1ccccc1Nc1ccc(SC(F)F)cc1)N1CCCCC1,0.06%
2,CSc1nnc(N(CCC#N)CCC#N)s1,11.2%
3,O=C(O)c1cccc2c1C(=O)c1ccc(N3CCCC3)cc1S2(=O)=O,-0.07%
4,Cc1ccc(N=Nc2c(O)[nH]c3ccc(F)cc23)cc1,6.29%
5,CN(C)c1ccc(/C=C/c2nc3ccccc3c(=O)[nH]2)cc1,0.27%
6,N#C/C(=C/c1ccc(N2CCCCC2)o1)C(=O)NCCc1c[nH]c2ccccc12,12.8% (active)
7,CN(C)c1ccc(/C=C(\C#N)C(=O)c2ccccc2)cc1,0.22%
8,CC(O)Cc1cn([C@@H](CCCCN)C(=O)N2CCNCC2)nn1 (stereo partly drawn),0.06%
9,CCOC(=O)c1c(-c2ccccc2)csc1NC(=O)/C(C#N)=C/c1ccc(O)c(OC)c1,6.3%
10,COc1ccccc1Nc1nc(N2CCOCC2)nc(N2CCOCC2)n1,0%
11,Nc1c(C(=O)Nc2ccc(S(=O)(=O)N3CCCC3)cc2)sc2nc3ccc(OC(F)(F)F)cc3cc12,0.16%
12,Cc1ccc(CNC(=O)c2cc(-c3ccccc3)nn2Cc2cc(C)no2)cc1,0.08%
13,N#C/C(=C\c1ccc(N2CCCCC2)o1)C(=O)Nc1cccc(Br)c1,1.73%
14,N#C/C(=C\c1ccc(N2CCOCC2)o1)c1nc2ccccc2[nH]1,14.2% (active)
15,CC(=O)Nc1cc(C(=O)NCc2ccco2)ccc1Sc1ccc(F)cc1,18.1% (active)
16,CC1(C)CC(=O)C(C=Nc2cc(C(=O)c3ccccc3)ccc2N)=C(O)C1,6.24%
17,CCOC(=O)c1c(NC(=O)c2ccno2)c2cc([N+](=O)[O-])ccc2n1C,0%
18,Cc1cc(Br)ccc1SCC(=O)OCC(=O)Nc1ccccc1C#N,0.22%
19,COC(=O)Cn1c(C)c(/C=C/c2cc[n+](C)cc2)c2ccccc21,0.1%
20,COc1ccccc1NS(=O)(=O)c1cc(NC(=O)c2cc3ccccc3oc2=O)ccc1C,16.8% (active)
21,CCN(CC)c1ccc2cc(S(=O)(=O)c3ccc(Cl)cc3)c(=O)oc2c1,156% (active)
22,COc1cccc2c1C(=O)c1c(O)c3c(c(O)c1C2=O)C[C@@](O)(C(=O)CO)C[C@@H]3OC1CC(N)C(O)C(C)O1 (stereo partly drawn),0.06%

row,Compound,fluorescence artifact activation
1,COc1ccc(N2C(=O)[C@@H]3[C@H](C2=O)[C@H](C(C)=O)N2c4ccccc4C=C[C@@H]32)cc1,0.08%
2,Cc1ccc(S(=O)(=O)c2cccc(S(=O)(=O)N3CCOCC3)c2)cc1S(=O)(=O)N1CCOCC1,6.87%
3,COc1ccc(OC)c(/C=C2/Sc3ccccc3C2=O)c1,0.05%
4,COc1ccc(N=Cc2cc3c(cc2O)OC(N)=C(C#N)C3c2ccccc2)cc1 (stereo not drawn),32.9% (active)
5,Cc1nc(-c2ccc(C#N)cc2)cs1,-0.01%
6,C=CCNc1oc(COc2ccc(C)cc2)nc1C#N,3.74%
7,COC1=CC2(O)CCCC2=CC1=O (stereo not drawn),0.15%
8,N#C/C(=C\c1ccc(N2CCOCC2)o1)C(=O)NCCc1ccccc1,20.6% (active)
9,COc1cc(/C=C(/C#N)C(=O)NCCCc2ccccc2)ccc1OCC(=O)O,0.24%
10,COc1ccc(N=Nc2nc3ccc(Br)cc3n2C)cc1,0.16%
11,O=C(O)C(c1ccccc1)N1C(=O)/C(=C\c2ccc(-c3ccc(Br)cc3)o2)SC1=S (stereo not drawn),68.3% (active)
12,O=[n+]1c2c(n([O-])c3ccccc31)CCC2,8.78%
13,O=c1oc2ccccc2cc1-c1ccc(O)cc1O,30.6% (active)
14,C=CCn1c(C)c(C(C)=O)c(N2CCN(c3ccccc3)CC2)nc1=S,28.9% (active)
15,Cc1c(Cl)c([N+](=O)[O-])nn1CC(=O)N1CCN(C23CC4CC(CC(C4)C2)C3)CC1,0.69%
16,CCOc1cc(/C=C2\NC(=O)NC2=O)cc([N+](=O)[O-])c1O,0.01%
17,Cc1ccc(C(=O)NN2C(=O)/C(=C/c3cccn3C)SC2=S)cc1,4.27%
18,CCC1(c2ccccc2)NC(=O)N(CC(=O)Nc2ccc(OC)nc2)C1=O (stereo not drawn),-0.05%
19,CC(C)(C)C(=O)c1sc2nc(-c3cccs3)cc(C(F)(F)F)c2c1N,0.13%
20,COc1cc(Cl)c(S(=O)(=O)NCc2ccccn2)cc1Cl,-0.05%
21,Cc1ccccc1C(=O)NC(=S)NC1CC1,0.12%
22,CC1=N/C(=C/c2ccc([N+](=O)[O-])cc2)C(=O)N1c1ccc(Cl)cc1Cl,0.01%

row,Compound,fluorescence artifact activation
1,COc1ccc(OC)c(-n2nnnc2SCC(=O)NCCc2ccccc2)c1,3.03%
2,COCCN1C(=O)/C(=C/c2ccc(N3CCCC3)cc2)SC1=S,0.34%
3,Cc1cn(COC/C=C/c2ccccc2)c(=O)[nH]c1=O,25.6% (active)
4,O=C(NCc1ccco1)C1CC(c2c(Cl)cccc2Cl)=NO1 (stereo not drawn),-0.09%
5,O=c1[nH]c2ccc(N=Cc3c(O)ccc4cc(Br)ccc34)cc2[nH]1,-0.04%
6,CCOC(=O)/C(C#N)=N\Nc1cc(Cl)ccc1OC,0.07%
7,O=C(OCCN1C(=O)c2cccc3c(N4CCOCC4)ccc(c23)C1=O)c1ccccc1Cl,0.47%
8,CCCN1CCc2c(sc(NC(=S)NC(=O)c3ccccc3)c2C#N)C1,11.1%
9,O=C(Nc1ccc2c(c1)OCCO2)c1cccc(Cl)c1Cl,13.6% (active)
10,Cc1ccc2nc3nc(NCC4CCCO4)c(C(=O)NC4CCCC4)cc3c(=O)n2c1 (stereo not drawn),0.12%
11,CC(C)(C)c1ccc(C(=O)N/C(=C\c2cccs2)C(=O)NCc2ccco2)cc1,0.07%
12,CN(C)c1ccc(/C=C2\SC(=O)N(CC(O)Cn3c4ccccc4c4ccccc43)C2=O)cc1 (stereo not drawn),5.59%
13,Cc1ccccc1N(CC(N)=O)S(C)(=O)=O,-0.02%
14,CCOc1ccc(-n2c(SCC(=O)Nc3ccc(OC)cc3OC)nc3c(c2=O)SCC3)cc1,0.76%
15,CCn1c(SCC(=O)c2ccc(Cl)cc2)nnc1C(C)C,2.06%
16,COC(=O)N/N=C/c1cccnc1,0.05%
17,CCN(CC(=O)Nc1c(F)cccc1F)C(=O)CNC(=O)COc1ccccc1,-0.06%
18,Cc1ccc(NC(=O)Nc2ccc(F)cc2)cc1Cl,4.13%
19,Cc1ccc(-c2nc(N)sc2CC(=O)OCC(=O)NCCC(C)C)cc1,2.4%
20,Nc1ccc2cc3[nH]c4cc(N)ccc4c3nc2c1,2.11%
21,CSc1ccc(Cl)c(C(=O)NNC(=O)c2csc(N3CCOCC3)n2)c1,2.41%
22,COc1ccc(OC)c(/C=C/c2nc3ccccc3[nH]c2=O)c1,0.12%

row,Compound,fluorescence artifact activation
1,CN(C)Cc1c(O)ccc2c1O/C(=C\C=C\c1ccccc1)C2=O,0.37%
2,CCOc1ccc(C2CC(c3c(O)c4ccccc4oc3=O)=NN2c2ccccc2)cc1OC (stereo not drawn),5.17%
3,COc1ccc(-n2c(C)cc(/C=C3\SC(=S)NC3=O)c2C)cc1,-0.04%
4,COc1ccccc1NS(=O)(=O)c1cc([N+](=O)[O-])ccc1N/N=C/c1c(C)[nH]c2ccccc12,4.83%
5,CCOC(=O)c1sc(N)c(C#N)c1COC(=O)CNC(=O)c1cc(OC)c(OC)c(OC)c1,3.51%
6,O=C(c1ccc2c(=O)n3c(nc2c1)CCCCC3)N1CCN(c2cccc(Cl)c2)CC1,0.04%
7,NC(=O)CC(NC(=O)c1ccc(Br)cc1)c1ccc(N2CCN(c3ccc(F)cc3)CC2)c([N+](=O)[O-])c1 (stereo not drawn),13.7% (active)
8,CCC(=Cc1ccccc1OC)c1ccncc1,3.06%
9,CCOC(=O)COn1c(=O)c(-c2cc3ccccc3o2)[n+]([O-])c2ccccc21,-0.09%
10,O=C(O)C1CCCCC1C(=O)Nc1ccc(-c2ccccc2)cc1 (stereo not drawn),0.17%
11,COc1ccc2c(c1)cc(C(=O)N[C@@H](CCSC)C(=O)N1CCC[C@H]1C(=O)O)n2C,1.37%
12,O=C(NCC1CCCO1)c1ccc2c(c1)C(=O)N(c1cccc([N+](=O)[O-])c1)C2=O (stereo not drawn),14% (active)
13,Cc1ccc(C2C(C#N)=C(N)SC(N)=C2C#N)cc1,0.33%
14,COc1ccc(/C=c2\s/c(=C/C(=O)c3ccc(C)cc3)[nH]c2=O)cc1OC,0.04%
15,CC(C)(C)OC(=O)N1CC=C2C(C#N)=C(N)C(C#N)(C#N)C(c3cccs3)C2C1 (stereo not drawn),-0.03%
16,O=c1[nH]c2c(s1)C=Nc1ccccc1N2,0.01%
17,COc1ccc(CC(=O)N(C)Cc2cccc(F)c2)cc1S(=O)(=O)N1CCOCC1,0.26%
18,NC(=O)c1c(NC(=O)C2COc3ccccc3O2)sc2c1CCN(Cc1ccccc1)C2 (stereo not drawn),0.08%
19,COc1ccc(/C=C/C=C2\N=C(SC)SC2=O)cc1,-0.02%
20,O=C(NCc1ccco1)C1CCC(N2C(=O)C3C4CCC(C4)C3C2=O)CC1 (stereo not drawn),0.07%
21,O=C(CCc1ccc(S(=O)(=O)N2CCOCC2)cc1)OCC(=O)c1ccccc1,6.03%
22,Cc1onc(-c2c(F)cccc2Cl)c1C(N)=S,6.57%
